The structures appear in SMILES notation.

This is an account of results in ChEMBL document CHEMBL1154577, “Cytotoxic biflavonoids from Selaginella delicatula” (J Nat Prod, 2000).

The subject of data set [1] is Calu-1. The data set can be described thus: Cytotoxicity against human Calu1 cells after 3 days. In kind it is functional, cell-based. The conditions noted are these: Calu-1, 72 h. The gist of the method:
(§1)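 Vero, Wish, Calu-1 and HeLa cells were kept in MEM with 10% FCS, 100 µg/mL streptomycin and 100 U/mL penicillin at 37 °C under humidified 5% CO2. Cells were exposed to various concentrations, or none, for 3 days, with a tritiated thymidine pulse for the final 16 h before harvest. Incorporation was read by scintillation counting and inhibition calculated; three independent experiments averaged.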

In data set [2] the test system is Raji. Kind of data set: Cytotoxicity against human Raji cells after 3 days. The conditions noted are these: 72 h. The format is functional, cell-based. The gist of the method:
(§2)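 K562 (erythroleukemia) and Raji (EBV-transformed B) cells grown in RPMI-1640 with 10% FCS, 100 U/mL penicillin and 100 µg/mL streptomycin at 37 °C under humidified 5% CO2. They were cultured with or without various concentrations for 3 days, then pulsed with tritiated thymidine for 16 h before harvest. Radioactivity was counted by scintillation and inhibition calculated; mean of three independent experiments.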

The test system of another data set is Vero. Kind of data set: Cytotoxicity against african green monkey Vero cells after 3 days. In kind it is cell-based. The conditions noted are these: Chlorocebus sabaeus, 72 h. The gist of the method:
as §1

Data set [3] deals with WISH. Kind of data set: Cytotoxicity against human Wish cells after 3 days. The format is cell-based. Particulars: 72 h. The gist of the method:
as §1

The subject of data set [4] is K562. The data set can be described thus: Cytotoxicity against human K562 cells after 3 days. Particulars: K562, 72 h. The format is functional, cell-based. The gist of the method: as §2
Data set [5] concerns HeLa. Kind of data set: Cytotoxicity against human HeLa cells after 3 days. The format is functional, cell-based. Particulars: 72 h. The gist of the method:
as §1

In data set [6] the test system is HeLa. The data set can be described thus: Cytotoxicity against human HeLa cells at 100 uM after 3 days. In kind it is functional. The conditions noted are these: 72 h. The gist of the method: as §1
The test system of data set [7] is Calu-1. Kind of data set: Cytotoxicity against human Calu1 cells at 100 uM after 3 days. Particulars: Calu-1, 72 h. The format is functional. The gist of the method:
as §1

A short description of data set [8]: Cytotoxicity against african green monkey Vero cells at 100 uM after 3 days. Particulars: chlorocebus sabaeus, read-out: INH. The format is cell-based. The gist of the method:
as §1

For data set [9], the system named is K562. The data set can be described thus: Cytotoxicity against human K562 cells at 100 uM after 3 days. The format is functional. Particulars: K562, 72 h. The gist of the method: as §2
In data set [10] the test system is Calu-1. Kind of data set: Cytotoxicity against human Calu1 cells at 25 uM after 3 days. In kind it is functional. The conditions noted are these: Calu-1, 72 h. The gist of the method:
as §1

The test system of data set [11] is Calu-1. The data set can be described thus: Cytotoxicity against human Calu1 cells at 50 uM after 3 days. In kind it is functional. Particulars: Calu-1, 72 h. The gist of the method: as §1
The subject of data set [12] is Raji. The data set can be described thus: Cytotoxicity against human Raji cells at 100 uM after 3 days. Particulars: 72 h. The format is functional. The gist of the method: as §2
In data set [13] the test system is Raji. The data set can be described thus: Cytotoxicity against human Raji cells at 12.5 uM after 3 days. In kind it is functional. The conditions noted are these: 72 h. The gist of the method: as §2
Data set [14] deals with WISH. Kind of data set: Cytotoxicity against human Wish cells at 100 uM after 3 days. The format is cell-based. The conditions noted are these: 72 h. The gist of the method:
as §1

The test system of data set [15] is Raji. The data set can be described thus: Cytotoxicity against human Raji cells at 25 uM after 3 days. The conditions noted are these: 72 h. In kind it is functional. The gist of the method:
as §2

Data set [16] relates to Calu-1. Kind of data set: Cytotoxicity against human Calu1 cells at 12.5 uM after 3 days. The conditions noted are these: Calu-1, 72 h. In kind it is functional. The gist of the method:
as §1

In data set [17] the test system is Raji. The data set can be described thus: Cytotoxicity against human Raji cells at 50 uM after 3 days. In kind it is functional. Particulars: 72 h. The gist of the method: as §2

As a reminder, the IC50 is the midpoint of a concentration-inhibition curve. For `COc1cc(O)c2c(=O)cc(-c3ccc(OC)c(-c4c(OC)cc5c(c4O)C(=O)C[C@H](c4ccc(O)cc4)O5)c3)oc2c1`, the IC50 in the data set with Calu-1 [1], with Raji [2], in the data set on Vero, with WISH [3], in the data set with K562 [4] and in the data set on HeLa [5] was over 100 µM each time.

In general, inhibition refers to the share of the control response that was lost under treatment. Consider `COc1cc(O)c2c(=O)cc(-c3ccc(OC)c(-c4c(O)cc5c(c4O)C(=O)C[C@H](c4ccc(O)cc4)O5)c3)oc2c1`, for which the inhibition at 100 µM stood at 35% in the data set with HeLa [6], 100% in the data set on Calu-1 [7], 18% with K562 [9] and 96.3% with Raji [12]. The cytotoxicity at 72 h, 100 µM in [8] turned out to be 26.8%. The inhibition at 25 µM came out at 29.9% in the data set with Calu-1 [10] and 22.3% in the data set with Raji [15]. In addition, the inhibition at 50 µM is 55.4% with Calu-1 [11] and 24.7% in the data set with Raji [17]. Further, the inhibition at 12.5 µM in the data set with Raji [13] was found to be 17.9%; in the data set with Calu-1 [16] it was 15.8%. Also, the “inhibition (INH)” value in the data set on WISH [14] is given as -65%.

`COc1cc(O)c2c(=O)cc(-c3ccc(OC)c(-c4c(O)cc5oc(-c6ccc(O)cc6)cc(=O)c5c4O)c3)oc2c1`: the concentration for half-maximal inhibition (IC50) in the data set on Calu-1 [1], in the data set on Raji [2], in the data set with Vero, in the data set with WISH [3], in the data set with K562 [4] and in the data set with HeLa [5] was over 100 µM throughout.

Regarding `O=c1cc(-c2ccc(O)c(-c3c(O)cc4oc(-c5ccc(O)cc5)cc(=O)c4c3O)c2)oc2cc(O)cc(O)c12` [ROBUSTAFLAVONE], the concentration for half-maximal inhibition (IC50) in the data set with Calu-1 [1], in the data set on Raji [2], in the data set on Vero, in the data set with WISH [3], in the data set on K562 [4] and in the data set with HeLa [5] was over 100 µM throughout.

With `O=c1cc(-c2ccc(O)c(-c3c(O)cc(O)c4c(=O)cc(-c5ccc(O)cc5)oc34)c2)oc2cc(O)cc(O)c12` [AMENTOFLAVONE], the 50% inhibitory concentration (IC50) in the data set with Calu-1 [1], in the data set on Raji [2], in the data set on Vero, in the data set on WISH [3], with K562 [4] and in the data set on HeLa [5] was over 100 µM throughout.

`COc1ccc(-c2cc(=O)c3c(O)cc(O)cc3o2)cc1-c1c(O)cc2oc(-c3ccc(O)cc3)cc(=O)c2c1O`: the inhibition at 100 µM with HeLa [6] is 5.5%; in the data set on Calu-1 [7], 100%; with K562 [9], 10.8%; in the data set on Raji [12] it was 98.4%. Further, the cytotoxicity at 72 h, 100 µM in data set [8] is -6.6%. In addition, the inhibition at 25 µM with Calu-1 [10] amounted to 44.6%; in the data set with Raji [15], 60.7%. Moreover, the inhibition at 50 µM was found to be 77.9% with Calu-1 [11] and 68.5% in the data set with Raji [17]. Besides, the inhibition at 12.5 µM with Raji [13] worked out at 34.2%; in the data set on Calu-1 [16], 42.6%. Further, the “inhibition (INH)” value with WISH [14] is -90%.
